# Sampled rows, rich in hits. Any-hit rate of the full collection: about 11%.
# RORA act – activators of orphan receptor RORA, primary screen, cell-based, luminescence; CHO-K1 Gal4-RORA LBD luciferase reporter; percent increase over mock-subtracted basal signal; activation, % at 10 µM; 65,000 compounds, 1.5% hits;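 active means activation above the mean of all tested compounds plus 3 SD, cut at about 49% in these data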
# Target sequence (P35398 whole entry, looked up, the tested form may be a part): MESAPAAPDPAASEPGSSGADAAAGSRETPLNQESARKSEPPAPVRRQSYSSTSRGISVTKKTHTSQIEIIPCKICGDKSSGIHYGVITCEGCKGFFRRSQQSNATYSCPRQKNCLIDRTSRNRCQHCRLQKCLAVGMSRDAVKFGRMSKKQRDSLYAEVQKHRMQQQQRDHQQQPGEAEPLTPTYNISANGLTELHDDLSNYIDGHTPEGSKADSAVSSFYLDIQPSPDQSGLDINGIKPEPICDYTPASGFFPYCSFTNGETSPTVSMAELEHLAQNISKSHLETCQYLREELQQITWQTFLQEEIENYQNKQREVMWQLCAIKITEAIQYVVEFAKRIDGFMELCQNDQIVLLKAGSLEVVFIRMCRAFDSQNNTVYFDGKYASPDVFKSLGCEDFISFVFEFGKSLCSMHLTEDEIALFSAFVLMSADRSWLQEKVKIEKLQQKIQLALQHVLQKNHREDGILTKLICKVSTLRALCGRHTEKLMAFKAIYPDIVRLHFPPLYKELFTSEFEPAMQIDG
# SF-1 act – activators of human SF-1, primary screen, cell-based, CHO-K1, Gal4-SF-1 LBD, luciferase luminescence. Steroidogenic factor 1 (Homo sapiens), Q13285. CHO-K1 Gal4-SF-1 LBD luciferase reporter; % increase over DMSO SF-1-specific signal. activation, % at 10 µM. 65,000 compounds, 1.9% hits. AID 522, 2006;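 active means activation above the mean activation of all tested compounds plus 3 SD, cut at about 50% in these data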
#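 Test system: CHO-K1 cells co-transfected with Gal4 DBD–human SF-1 LBD, 5xGal4 luciferase reporter. Quantity: 4,000 cells per well. Compound: 10 µM only. Incubation: compound added 1 h post-seeding, 20 h exposure at 37 °C, 5% CO2. Detection: SteadyLite luciferase luminescence. Replication: one test per compound.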
# M1 ag – M1 muscarinic receptor agonists, primary screen, CHO-M1 cells, Fluo-4 calcium, agonist mode; Muscarinic acetylcholine receptor M1; Fluo-4 calcium fluorescence; stronger effect = higher value; 64,000 compounds, 3% hits; B-score at 10 µM;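 active means fluorescence rise, raw or as B-score row- and column-corrected plate score, outside the 99.7% band of its plate's samples, either direction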
# M1 antag – antagonists of rat M1 muscarinic receptor; Muscarinic acetylcholine receptor M1 (Rattus norvegicus), P08482; AID 628, 2007; CHO-M1 cells, Fluo-4 calcium, ACh EC80 antagonist mode; stronger effect = lower value; B-score at 10 µM; 64,000 compounds, 3.4% hits;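 active means calcium fluorescence response, raw or row-and-column corrected B-score, differing from the plate sample mean either way at a set confidence level, mostly lower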
# D1 mod – D1 CRE-luciferase signal change, two-sided – cell-based, HEK293 D1, dopamine EC30, D1 allosteric modulator project, primary screen; dopamine EC30 potentiation; actives deviate in either direction; D(1A) dopamine receptor (Homo sapiens), P21728; B-score at 10 µM; AID 641, 2007; 58,000 compounds, 5.9% hits;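 active means luminescence count or its row- and column-corrected plate score outside the 99.7% band of the plate's sample wells, on either side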
# mHtt clearance – clearance of mutant huntingtin inclusions, primary screen, imaging, HeLa Exon1htt(103Q)mCFP, confocal imaging. inhibition, % at 1.5 µM. 47,000 compounds, 0.42% hits. aggregate imaging; zero = plate's median compound well;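 active means inhibition of aggregate fluorescence above about 70%, also judged a hit by eye on the cell image, limit read from the data, passing the limit was not always enough; inconclusive means no rule stated for this call; inactive means not judged a hit on image review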;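 further: cells exposed to compound for three days before fixation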
# Numbers stand for hits; . = inactive; ? = inconclusive; / = no result shown.
SMILES,RORA act,SF-1 act,M1 ag,M1 antag,D1 mod,mHtt clearance
Cc1nnsc1NC(=O)OCC(C)(C)C,/,/,/,/,/,.
c1ccc(-c2nc3ccccc3s2)nc1,.,59.9,.,.,.,/
CCN(CC)C(=O)c1sc2nc(-c3ccc(OC)cc3)cn2c1C,98.2,80.0,.,.,.,.
COc1ccc(-c2noc(CCC(=O)Nc3nc4ccccc4s3)n2)cc1,.,.,.,0.77,.,/
c1ccc(-n2cnnc2SCc2nc3ccccc3s2)cc1,.,58.0,.,.,.,.
O=S(=O)(Nc1ccc(S(=O)(=O)N2CCCCC2)cc1)c1ccc(Br)s1,.,.,.,.,.,.
CCOC(=O)c1ccc(NC(=O)N2CCc3ccccc32)cc1,.,61,.,.,/,/
Cc1ccc(-n2ncc3c(=O)n(CC#N)cnc32)cc1C,.,.,.,.,.,/
COc1ccccc1N1CCN(c2ccc(-c3ccccc3)nn2)CC1,.,.,.,.,-5.39,/
CCCCCCNC(=O)C(C#N)c1nc2ccccc2nc1N1CCCC1 (centres undefined),.,.,.,1.14,.,.
COc1ccccc1-c1nc(-c2ccncc2)no1,58.2,.,.,.,.,/
O=C(Cn1c(NCCCO)nc2ccccc21)c1cccs1,.,.,.,.,.,/
CCn1c(-c2cc3ccccc3cc2O)n[nH]c1=S,/,/,/,/,/,.
CCCCOc1ccc(C(=O)Nc2ccc(N3CCN(C)CC3)cc2)cc1,.,.,.,.,-3.2,.
O=C(/C=C/Nc1ccccc1Br)c1ccccn1,/,/,.,.,-8.1,/
Cc1cc(C(=O)CSc2nn(-c3ccccc3)c(=S)s2)c(C)n1Cc1ccco1,.,.,.,.,-4.7,/
Cc1nc2sc(-c3ccccc3)cc2c(=O)n1-n1cccc1,.,89,.,.,.,/
CCOc1cccc(C(=O)NC2CCCCC2)c1,.,52.0,.,.,.,.
Cc1c(C(=O)Nc2ccncc2)sc2nc(-c3ccccc3)cn12,.,.,.,.,-4.5,/
COc1ccc(Cn2c(O)cc(=O)[nH]c2=O)cc1,.,.,.,.,/,.
COc1ccc(/C=N/n2cnnc2SCc2ccccc2)cc1,.,.,.,.,.,.
CCCCCC#CCC#CCC#CCC#CCCCC(=O)O,.,.,.,.,.,/
O=C1CC(N2CCN(S(=O)(=O)c3cccc(C(F)(F)F)c3)CC2)C(=O)N1Cc1ccccc1 (centres undefined),.,.,.,.,.,.
CCN(CC)S(=O)(=O)c1cccc(C(=O)Nc2ccc(Cl)cn2)c1,.,.,.,.,.,.
C/C(=N\O)c1ccc2c3ccccc3n(C)c2c1,.,54,/,/,.,?
SMILES,RORA act,SF-1 act,M1 ag,M1 antag,D1 mod,mHtt clearance
O=C(Nc1ccc(N2CCOCC2)cc1)C1CC1,.,.,.,.,.,.
CC(C)N(C(=O)c1ccccc1-c1ccccc1)C(C)C,/,/,/,/,/,.
CC(=O)c1sc(Nc2nc3ccc(F)cc3s2)nc1C,.,53,.,.,/,/
COc1cc(C2NC(C(=O)O)CS2)ccc1OCc1ccccc1C#N (centres undefined),.,.,/,/,-2.8,/
Cc1ccc2nc(NC3=NCN(Cc4cccnc4)CN3)nc(C)c2c1,.,.,.,.,/,/
Cc1ccc(SCCC(=O)N2CCOCC2)cc1,51,.,.,.,.,.
CC1Cc2nc(SCC(=O)Nc3nc4ccccc4s3)n(C)c(=O)c2S1 (centres undefined),/,/,/,/,/,.
CNC(=O)c1sc2nc(-c3ccc(OC)cc3)cn2c1C,62.5,.,.,.,.,/
CC1CCCN(C(=O)C2CCN(S(=O)(=O)c3cccc4cccnc34)CC2)C1 (centres undefined),.,.,.,.,/,.
O=C(NCCc1ccccc1)c1ccccc1NS(=O)(=O)N1CCCC1,.,.,.,.,.,.
COc1cccc(C(=O)Nc2nc(-c3ccc(S(=O)(=O)N4CCOCC4)cc3)cs2)c1,.,.,.,.,-3.3,.
O=[N+]([O-])c1nn(-c2ccc3c(c2)OCCO3)n(O)c1=NC1CCCCC1,/,/,/,/,/,.
Cc1nc2c3cnn(-c4ccc(C)c(C)c4)c3ncn2n1,.,65,.,.,.,.
Cn1c(C(C#N)C(=O)Cc2cccc3ccccc23)nc2ccccc21 (centres undefined),.,.,.,.,.,/
CCCS(=O)(=O)N1CCCC(C(=O)NCCCN(C)c2ccccc2)C1 (centres undefined),.,.,.,.,.,.
Cc1c(C(=O)NCc2cccnc2)sc2nc(-c3ccc(F)cc3)cn12,.,.,.,.,-5.8,/
Brc1ccc(-c2nc3ccccc3s2)s1,.,54.3,.,.,.,.
CC(=O)Nc1ccc2nc(-c3ccccn3)[nH]c2c1,65.0,.,.,.,.,/
Cn1nc(-c2ccc(Cl)cc2)c2cc(C(=O)N3CCCC3)sc21,.,.,.,.,-3.2,.
COc1ccc2nc(NC(=O)c3cccc(OCc4c(C)noc4C)c3)sc2c1,86,.,.,.,.,/
CCOc1ccc(CN2CCN(C(=O)c3cccc(F)c3)CC2)cc1,/,/,/,/,/,.
Cc1csc(Sc2nc3c(c(=O)[nH]c(=O)n3C)n2CCCc2ccccc2)n1,.,.,.,.,.,/
Cc1nc(NC(=O)c2cccnc2)ccc1Br,.,.,.,.,.,.
CCOC(=O)c1cnn(-c2nc(C)cc(C)n2)c1N,.,.,.,.,/,/
O=C(c1ccc(Cl)c(S(=O)(=O)NCc2ccco2)c1)N1CCN(c2ccc(F)cc2)CC1,/,/,/,/,/,.
SMILES,RORA act,SF-1 act,M1 ag,M1 antag,D1 mod,mHtt clearance
c1nc(NCCN2CCOCC2)c2sc3nc(N4CCOCC4)c4c(c3c2n1)CCC4,.,.,.,.,6.8,/
COc1ccc(N(CC(=O)NN=C2CCCCCCC2)S(=O)(=O)c2ccccc2)cc1,/,/,/,/,/,.
CCc1nnc(NC(=O)c2ccc(COc3ccc(C)cc3)o2)s1,.,52.5,.,.,.,.
COc1ccc2nc(NC(=O)c3ccoc3C)sc2c1,.,.,.,.,-4.3,/
COc1ccc(NC(=O)CC2SC(=NCc3ccccc3OC)NC2=O)cc1 (centres undefined),.,.,.,.,-4,.
CCOC(=O)C1CCN(Cc2ccc(O)c(OC)c2)CC1,.,.,.,.,.,/
Cc1cc(C(=O)CSc2nc3ccccc3o2)c(C)n1C1CC1,82,61,.,.,.,/
O=C(O)c1cc(S(=O)(=O)Nc2ccc3c(c2)OCCO3)c(Cl)cc1Cl,.,.,.,.,.,/

# Screening data as filed in PubChem.
